Measured values as given in ChEMBL document CHEMBL1123848, “Role of the (acyloxy)methyl moiety in eliciting the adrenergic beta-blocking activity of 3-(acyloxy)propanolamines” (J Med Chem, 1987).

How the values were obtained:
[1] = target: Beta-2 adrenergic receptor (Cavia porcellus) (UniProt Q8K4Z4); assay: (§1) Antagonist activity against beta-2 adrenergic receptor in isolated guinea pig trachea; format: functional, tissue-based
[2] = target: Beta-1 adrenergic receptor (Cavia porcellus, UniProt B0FL73); assay: (§2) Antagonist activity against beta-1 adrenergic receptor in isolated guinea pig atria; format: functional; settings: read-out: pA2 (converted)
Method in brief: (§3)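 Atria from adult male guinea pigs (300–350 g), stabilized 45 min in Tyrode solution. Isoprenaline dose-effect curve by single doses, each run to maximal response. Antagonist added at increasing concentrations with 15 min contact per dose; solutions freshly prepared.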

[3] = target: Beta-1 adrenergic receptor (Cavia porcellus) (UniProt B0FL73); assay: as §2; format: functional
Method in brief: as §3, with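 “prepared. Percent inhibition of the maximal agonist response measured; pA2 (50% reduction) and pA10 (90%) calculated by the Arunlakshana–Schild method.” for “prepared.”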

[4] = target: Beta-2 adrenergic receptor (Cavia porcellus, UniProt Q8K4Z4); assay: as §1; format: functional, tissue-based; settings: read-out: pA2 (converted)
Beta-2 adrenergic receptor, sequence (Q8K4Z4 whole entry): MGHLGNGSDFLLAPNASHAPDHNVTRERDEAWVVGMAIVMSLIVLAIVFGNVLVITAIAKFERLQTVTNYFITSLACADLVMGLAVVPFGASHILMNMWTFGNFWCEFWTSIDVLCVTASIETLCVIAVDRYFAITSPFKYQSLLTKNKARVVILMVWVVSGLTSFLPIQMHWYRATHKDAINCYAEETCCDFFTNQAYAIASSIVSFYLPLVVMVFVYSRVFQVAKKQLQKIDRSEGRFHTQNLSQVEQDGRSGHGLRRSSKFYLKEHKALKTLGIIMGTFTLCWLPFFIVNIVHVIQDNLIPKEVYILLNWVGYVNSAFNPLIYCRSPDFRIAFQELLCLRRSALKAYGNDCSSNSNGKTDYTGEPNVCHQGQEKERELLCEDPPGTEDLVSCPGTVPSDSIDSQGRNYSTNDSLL

Beta-1 adrenergic receptor, sequence (B0FL73 whole entry): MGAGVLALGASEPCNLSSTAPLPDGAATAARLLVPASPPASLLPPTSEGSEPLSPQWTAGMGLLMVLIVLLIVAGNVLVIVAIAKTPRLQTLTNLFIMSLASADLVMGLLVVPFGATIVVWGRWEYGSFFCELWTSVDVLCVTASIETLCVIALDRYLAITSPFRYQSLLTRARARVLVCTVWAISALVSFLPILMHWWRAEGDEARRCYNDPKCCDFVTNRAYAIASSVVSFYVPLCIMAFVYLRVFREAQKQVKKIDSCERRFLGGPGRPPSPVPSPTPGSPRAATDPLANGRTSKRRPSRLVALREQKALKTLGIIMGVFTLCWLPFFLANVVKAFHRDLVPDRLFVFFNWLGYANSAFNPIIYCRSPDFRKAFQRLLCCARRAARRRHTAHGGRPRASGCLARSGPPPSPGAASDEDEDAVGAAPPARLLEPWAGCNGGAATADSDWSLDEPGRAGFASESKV
Beta-1 adrenergic receptor (Cavia porcellus), sequence (B0FL73 1-467): as the sequence (B0FL73 whole entry) above
Beta-2 adrenergic receptor (Cavia porcellus), sequence (Q8K4Z4 whole entry, looked up): as the sequence (Q8K4Z4 whole entry) above

Row | pA10 [1] | Kb [2] | pA10 [3] | Kb [4] | SMILES
1 | 4.71 | 7.94 µM | 4.22 | 2.51 µM | CC(C)(C)NCC(O)COC(=O)C1CCCCC1 (stereo not given)
2 | 3.94 | 11.5 µM | 4.1 | 28.8 µM | CC(C)C(=O)OCC(O)CNC(C)(C)C (stereo not given)
3 | 4.35 | 11 µM | 4.28 | 10 µM | CC(C)NCC(O)COC(=O)Cc1cccs1 (stereo not given)
4 |  | 0.126 µM |  |  | CC(C)NCC(O)COC(=O)c1ccc2c(c1)OCO2 (stereo not given)

Continued, compound first:

Row | SMILES | pA10 [1] | Kb [2] | pA10 [3] | Kb [4]
5 | CC(C)NCC(O)COC(=O)C(C)C (stereo not given) | 4.52 | 26.9 µM | 3.9 | 4.27 µM
6 | CC(C)NCC(O)COC(=O)c1cccs1 (stereo not given) | 5.54 | 1.58 µM | 5.11 | 0.468 µM
7 | COc1ccc(OC)c(C(O)C(C)NC(C)(C)C)c1 (stereo not given) | 5.96 |  | 3.98 | 
8 | CCC(=O)OCC(O)CNC(C)(C)C (stereo not given) | 3.79 | 28.2 µM | 3.74 | 26.3 µM
9 | CC(C)(C)NCC(O)COC(=O)c1cccs1 (stereo not given) | 6.82 | 0.457 µM | 5.42 | 0.0191 µM
10 | CC(C)NCC(O)COC(=O)C1CCCCC1 (stereo not given) | 4.62 | 12.3 µM | 4.2 | 2.29 µM
